From article PMC12479363 (Nature Immunology, 2025) come the findings set out here.

Counter-ions that a name gives are not always drawn. No end group written: not given here. *: point of attachment. Biotin = O=C1N[C@H]2[C@H](CS[C@H]2CCCCC(=O)*)N1; Ahx = NCCCCCC(=O)O

Assay [1] concerns LPS-induced sepsis in mice. The experiment in a line: Severe LPS. In kind it is in vivo, mouse. The conditions noted are these: at 5 h, n = 10; for plasma IL-1β levels: vs saline.
The subject of assay [2] is LPS-induced sepsis in mice. The experiment in a line: Low-dose LPS. The conditions noted are these: for plasma IL-1β levels: mild sepsis, at 24 h, vs saline, n = 10. In kind it is in vivo, mouse. In a few lines: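 C57BL/6J and Gsdmd−/− mice (8–10 weeks, 50:50 female:male) were randomized, unblinded, and given LPS (O55:B5) 15 mg per kg i.p. At 16 h they received saline or test peptide 1 mg per kg i.v. Blood AST, BUN, ALT and CK were measured at day 2 (n = 6). Plasma IL-1β was measured by ELISA (n = 10).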

Assay [3] relates to LPS-induced sepsis in mice. The experiment in a line: Moderate LPS. In kind it is in vivo, mouse. The settings on record: at 6 h, n = 10; for plasma IL-1β levels: vs saline. In a few lines: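 Sepsis was induced in wild-type mice (8–10 weeks, mixed sex) with LPS (O55:B5) 25 mg per kg i.p. At 5 h after LPS they received saline or test peptide 2 mg per kg i.v. Reference pore inhibitors were given i.p. Plasma IL-1β was measured by ELISA every 3 h up to 48 h.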

The next assay concerns human blood leukocytes. The experiment in a line: Pyroptosis in human whole blood. It counts as cell-based. The settings on record: DSF vs PBS, LPS + nigericin-treated blood, 1 h.
Another assay relates to BMDMs. The experiment in a line: Cell membrane repair: CHMP4–GFP puncta and Annexin V. In kind it is cell-based, mouse. The conditions noted are these: 2 mM EDTA + 15 µM SK56, LPS + nigericin.
Assay [4] addresses T1, pyroptotic cytomembranes, which contain GSDMD-NT pores (Homo sapiens, UniProt P57764).
T1 sequence (P57764 1-275 limits assumed): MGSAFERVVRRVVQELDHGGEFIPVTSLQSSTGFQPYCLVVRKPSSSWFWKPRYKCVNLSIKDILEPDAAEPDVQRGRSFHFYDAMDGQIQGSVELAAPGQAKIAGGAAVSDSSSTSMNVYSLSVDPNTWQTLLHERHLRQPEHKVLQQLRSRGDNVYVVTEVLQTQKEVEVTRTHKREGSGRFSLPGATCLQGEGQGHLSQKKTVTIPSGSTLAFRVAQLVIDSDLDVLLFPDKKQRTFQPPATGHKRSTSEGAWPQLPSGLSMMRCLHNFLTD
The experiment in a line: Biolayer interferometry, pyroptotic cytomembranes. In kind it is binding. (Biolayer interferometry detects binding as a change in optical thickness at a sensor tip.)

`COC(=O)/C=C/C(=O)OC` [DMF, dimethyl fumarate]: the “organ damage markers in the plasma” value in assay [1] and in assay [3] was “lowered levels of organ damage markers” throughout. The “plasma IL-1β levels” value in assay [1], in assay [2] and in assay [3] was “reduced plasma IL-1β levels” each time.

For the molecule `CCN(CC)C(=S)SSC(=S)N(CC)CC` [DSF, disulfiram], the “organ damage markers in the plasma” value in assay [1] was “failed to suppress BUN but inhibited the other three organ damage markers”. For the same molecule, the “plasma IL-1β levels” value in assay [1], in assay [2] and in assay [3] was “reduced plasma IL-1β levels” each time. Besides, the “secretion of IL-1β and IL-18” value in the assay on human blood leukocytes is recorded as “completely blocked”.

`COc1nccnc1NS(=O)(=O)c1ccc(NC(=O)/C=C/c2ccc([N+](=O)[O-])s2)cc1` [NSA, necrosulfonamide]: in assay [1], the “organ damage markers in the plasma” value is on record as “lowered levels of organ damage markers” and the “plasma IL-1β levels” value is listed as “had no effect”. The “blood biochemical markers (AST, BUN, ALT and CK)” value in assay [2] (LPS 15 mg/kg, treatment at 16 h, day 2, vs saline-treated WT mice, n = 6) was “inhibited AST, BUN, ALT and CK”. For the same molecule, in assay [3], the “organ damage markers in the plasma” value is “lowered levels of organ damage markers”.

Take `O=C(O)CN(CCN(CC(=O)O)CC(=O)O)CC(=O)O` [EDTA]: the “proportion of Annexin V+ BMDMs” value with BMDMs is “restored the proportion of Annexin V^+ BMDMs to the level seen in BMDMs without SK56 treatment”.

Usually Kd stands for the concentration at which binding is half-saturated. A higher Kd goes with weaker binding. Molecule “{Biotin-Ahx-Ahx}-SLEEFAKRVVEELVKEFNLDKRQESYLEMSALIQAQMGISERIIEIVLRHAAQTLK [Biotinylated SK56]” gave a Kd in assay [4] of 10.9 nM.
